In ChEMBL document CHEMBL4138092, “Antibacterial activity and mechanism of action of the benzazole acrylonitrile-based compounds: In vitro, spectroscopic, and docking studies” (2017):
≈ marks a conversion by molar mass, not a printed value. Calls of active or inactive are those of the source. The calls are words filed in the database; no cut-off is given here.

Columns and labels:
Bacillus spizizenii [1] = assay: Antibacterial activity against Bacillus subtilis ATCC 6633 after 24 to 48 hrs by agar well diffusion method; format: functional
Outline: (§1)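 Mueller Hinton agar plates spread with bacteria (10⁶ cells/ml). Wells were filled with 50 µl of compound and incubated at 37 °C for 24–48 h. The inhibition zone diameter (mm) was measured with a transparent scale. Amoxicillin 5.0 mg/ml at 50 µl/well served as the positive control.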

Escherichia coli [2] = assay: Antibacterial activity against Escherichia coli ATCC 25922 after 24 hrs by agar well diffusion method; format: functional; details: ATCC 25922, 24 h
Pseudomonas aeruginosa [3] = assay: Antibacterial activity against Pseudomonas aeruginosa ATCC 27853 after 24 hrs by agar well diffusion method; format: functional; details: ATCC 27853, 24 h
Staphylococcus aureus [4] = assay: Antibacterial activity against Staphylococcus aureus ATCC 25923 after 24 hrs by agar well diffusion method; format: functional; details: ATCC 25923, 24 h
Bacillus spizizenii [5] = assay: Antibacterial activity against Bacillus subtilis ATCC 6633 after 24 hrs by agar well diffusion method; format: functional; details: ATCC 6633, 24 h
Escherichia coli [6] = assay: Antibacterial activity against Escherichia coli ATCC 25922 after 24 to 48 hrs by agar well diffusion method; format: functional; outline: as §1
Pseudomonas aeruginosa [7] = assay: Antibacterial activity against Pseudomonas aeruginosa ATCC 27853 after 24 to 48 hrs by agar well diffusion method; format: functional; outline: as §1
Staphylococcus aureus [8] = assay: Antibacterial activity against Staphylococcus aureus ATCC 25923 after 24 to 48 hrs by agar well diffusion method; format: functional; outline: as §1
[9] = molecular target: Beta-lactamase (Escherichia coli) (UniProt Q53TY8); assay: Binding affinity to Escherichia coli beta-lactamase in phosphate buffer at pH 7.4 at 6 10^-5M after 3 mins by UV-vis spectroscopic analysis
Outline: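 Compound at 6 × 10^-5 M in 0.01 M phosphate buffer pH 7.4 was titrated with 10 µl aliquots of 1 × 10^-6 M β-lactamase. Absorbance spectra were recorded at 200–700 nm after 3 min equilibration per addition, continuing until no further change (saturation).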

[10] = molecular target: Beta-lactamase (Escherichia coli) (UniProt Q53TY8); assay: Binding affinity to Escherichia coli beta-lactamase in phosphate buffer at pH 7.4 at 6 10^-5M after 3 mins by fluorescence titration analysis
Outline: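 Fixed compound concentration in phosphate buffer pH 7.4, titrated with 10 µl additions of 1 × 10^-6 M β-lactamase. Excitation was 280 or 290 nm depending on compound, with emission scanned 300–600 nm and slits 5–10 nm. Readings followed 3 min equilibration per addition in a 1 cm quartz cell, continuing to saturation.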

[11] = molecular target: Beta-lactamase (Escherichia coli) (UniProt Q53TY8); assay: Binding affinity to Escherichia coli beta-lactamase in phosphate buffer at pH 7.4 at 6 10^-5M by CD spectral analysis
Outline: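 Successive additions of compound (6 × 10^-5 M) were made to 1.0 mL β-lactamase in phosphate buffer pH 7.4. CD spectra were recorded at 25 °C over 200–700 nm, scan speed 50 nm/min, bandwidth 1 nm.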

Escherichia coli [12] = assay: Induction of morphological changes in Escherichia coli ATCC 25922 assessed as cell damage at 0.2 ppm after 2 hrs by uranyl acetate staining based transmission electron microscopic analysis; format: functional, organism-based
Outline: (§2)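 E. coli was exposed for 2 h, alongside untreated controls processed identically. Pellets were fixed in Karnovsky's fixative (2% paraformaldehyde, 2.5% glutaraldehyde) for 3–4 h at 25 °C, then washed in 0.1 M phosphate pH 7.2. Cells were adsorbed onto formvar-carbon copper grids and stained 5 min in […] aqueous uranyl acetate. Grids were imaged by TEM at 80 kV.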

Escherichia coli [13] = assay: Induction of morphological changes in Escherichia coli ATCC 25922 assessed as cell crack at 0.2 ppm after 2 hrs by uranyl acetate staining based transmission electron microscopic analysis; format: functional, organism-based; outline: as §2
Escherichia coli [14] = assay: Induction of morphological changes in Escherichia coli ATCC 25922 assessed as cell rupture at 0.2 ppm after 2 hrs by uranyl acetate staining based transmission electron microscopic analysis; format: functional, organism-based; outline: as §2
[15] = tested on: Bifidobacterium longum subsp. infantis; assay: Inhibition of beta-lactamase in Bifidobacterium infantis assessed as potentiation of amoxicillin induced antibacterial activity at 10 to 100% amoxicillin to compound dilution after 24 hrs by agar well diffusion method
Outline: (§3)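 Amoxicillin (1.0 µg/ml) was combined with test compound and diluted to 100, 80, 60, 40, 10 and 5%. The mixtures were serially diluted in sterile water, and 100 µl was added to 900 µl nutrient broth. Tubes were inoculated with 10 µl of 10⁵ cells/ml and held 24 h at 37±1 °C. Growth/no growth was scored visually. Controls were bacteria in broth alone and sterile broth alone.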

[16] = tested on: Bifidobacterium longum subsp. infantis; assay: Inhibition of beta-lactamase in Bifidobacterium infantis assessed as potentiation of amoxicillin induced antibacterial activity at 5% amoxicillin to compound dilution after 24 hrs by agar well diffusion method; outline: as §3
[17] = tested on: Escherichia coli ATCC 25922; assay: Inhibition of beta-lactamase in Escherichia coli ATCC 25922 assessed as potentiation of amoxicillin induced antibacterial activity at 10 to 100% amoxicillin to compound dilution after 24 hrs by agar well diffusion method; outline: as §3
[18] = tested on: Escherichia coli ATCC 25922; assay: Inhibition of beta-lactamase in Escherichia coli ATCC 25922 assessed as potentiation of amoxicillin induced antibacterial activity at 5% amoxicillin to compound dilution after 24 hrs by agar well diffusion method; outline: as §3
[19] = molecular target: Beta-lactamase (Staphylococcus aureus) (UniProt P00807); assay: Inhibition of beta-lactamase in Staphylococcus aureus ATCC 25923 assessed as potentiation of amoxicillin induced antibacterial activity at 10 to 100% amoxicillin to compound dilution after 24 hrs by agar well diffusion method; outline: as §3
[20] = molecular target: Beta-lactamase (Staphylococcus aureus) (UniProt P00807); assay: Inhibition of beta-lactamase in Staphylococcus aureus ATCC 25923 assessed as potentiation of amoxicillin induced antibacterial activity at 5% amoxicillin to compound dilution after 24 hrs by agar well diffusion method; outline: as §3
[21] = molecular target: Beta-lactamase (Pseudomonas aeruginosa) (UniProt Q79MP6); assay: Inhibition of beta-lactamase in Pseudomonas aeruginosa ATCC 27853 assessed as potentiation of amoxicillin induced antibacterial activity at 10 to 100% amoxicillin to compound dilution after 24 hrs by agar well diffusion method; outline: as §3
[22] = molecular target: Beta-lactamase (Pseudomonas aeruginosa) (UniProt Q8RL90); assay: Inhibition of beta-lactamase in Pseudomonas aeruginosa ATCC 27853 assessed as potentiation of amoxicillin induced antibacterial activity at 5% amoxicillin to compound dilution after 24 hrs by agar well diffusion method; outline: as §3
Bifidobacterium longum = assay: Antibacterial activity against Bifidobacterium infantis after 24 hrs by agar well diffusion method; format: functional, Bifidobacterium longum subsp. infantis
[23] = tested on: Bifidobacterium longum subsp. infantis; assay: Inhibition of beta-lactamase in Bifidobacterium infantis assessed as potentiation of amoxicillin induced antibacterial activity by measuring amoxicillin MIC after 24 hrs by agar well diffusion method (reference value: 1.5 ug/ml); outline: as §3
[24] = tested on: Escherichia coli ATCC 25922; assay: Inhibition of beta-lactamase in Escherichia coli ATCC 25922 assessed as potentiation of amoxicillin induced antibacterial activity by measuring amoxicillin MIC after 24 hrs by agar well diffusion method (reference value: 1.5 ug/ml); outline: as §3
[25] = molecular target: Beta-lactamase (Staphylococcus aureus) (UniProt P00807); assay: Inhibition of beta-lactamase in Staphylococcus aureus ATCC 25923 assessed as potentiation of amoxicillin induced antibacterial activity by measuring amoxicillin MIC after 24 hrs by agar well diffusion method (reference value: 1.5 ug/ml); outline: as §3
[26] = molecular target: Beta-lactamase (Pseudomonas aeruginosa) (UniProt Q79MP6); assay: Inhibition of beta-lactamase in Pseudomonas aeruginosa ATCC 27853 assessed as potentiation of amoxicillin induced antibacterial activity by measuring amoxicillin MIC after 24 hrs by agar well diffusion method (reference value: 1 ug/ml); outline: as §3
[27] = tested on: Bifidobacterium longum subsp. infantis; assay: Inhibition of beta-lactamase in Bifidobacterium infantis assessed as potentiation of amoxicillin induced antibacterial activity after 24 hrs by agar well diffusion method; outline: as §3
[28] = tested on: Escherichia coli ATCC 25922; assay: Inhibition of beta-lactamase in Escherichia coli ATCC 25922 assessed as potentiation of amoxicillin induced antibacterial activity after 24 hrs by agar well diffusion method; outline: as §3
[29] = molecular target: Beta-lactamase (Staphylococcus aureus) (UniProt P00807); assay: Inhibition of beta-lactamase in Staphylococcus aureus ATCC 25923 assessed as potentiation of amoxicillin induced antibacterial activity after 24 hrs by agar well diffusion method; outline: as §3
[30] = molecular target: Beta-lactamase (Pseudomonas aeruginosa) (UniProt Q8RL90); assay: Inhibition of beta-lactamase in Pseudomonas aeruginosa ATCC 27853 assessed as potentiation of amoxicillin induced antibacterial activity after 24 hrs by agar well diffusion method; outline: as §3
[31] = molecular target: Beta-lactamase (Escherichia coli) (UniProt Q53TY8); assay: Binding affinity to Escherichia coli beta-lactamase assessed as chemical shift in phosphate buffer at pH 7.4 after 60 mins by NMR analysis

SMILES | MIC (Escherichia coli [2]) [µg/mL] | MIC (Pseudomonas aeruginosa [3]) [µg/mL] | MIC (Staphylococcus aureus [4]) [µg/mL] | MIC (Bacillus spizizenii [5]) [µg/mL] | Activity [9] | Activity [10] | Activity [11] | inhibition [15] | inhibition [16] | inhibition [17] | inhibition [18] | inhibition [19] | inhibition [20] | inhibition [21] | inhibition [22] | MIC (Bifidobacterium longum) [µg/mL] | inhibition zone (IZ) (Bacillus spizizenii [1]) [mm] | inhibition zone (IZ) (Escherichia coli [6]) [mm] | inhibition zone (IZ) (Pseudomonas aeruginosa [7]) [mm] | inhibition zone (IZ) (Staphylococcus aureus [8]) [mm] | other results
N#C/C(=C\c1cnc(N2CCOCC2)nc1)c1nc2ccccc2s1 | 35.8 (≈ 102 µM) | 35.8 (≈ 102 µM) | 27.8 (≈ 79.6 µM) | 50 (≈ 143 µM) |  |  |  |  |  |  |  |  |  |  |  |  | 39 | 40 | 30 | 32 | 
N#C/C(=C\c1cnc(NCc2ccccc2)nc1)c1nc2ccccc2[nH]1 | 18 (≈ 51.1 µM) | 18 (≈ 51.1 µM) | 18 (≈ 51.1 µM) | 25 (≈ 70.9 µM) |  |  |  |  |  |  |  |  |  |  |  |  | 40 | 45 | 30 | 35 | 

Further lines, with some results ahead:

MIC (Escherichia coli [2]) [µg/mL] | MIC (Pseudomonas aeruginosa [3]) [µg/mL] | MIC (Staphylococcus aureus [4]) [µg/mL] | MIC (Bacillus spizizenii [5]) [µg/mL] | Activity [9] | Activity [10] | Activity [11] | inhibition [15] | inhibition [16] | inhibition [17] | inhibition [18] | inhibition [19] | inhibition [20] | inhibition [21] | inhibition [22] | MIC (Bifidobacterium longum) [µg/mL] | SMILES | inhibition zone (IZ) (Bacillus spizizenii [1]) [mm] | inhibition zone (IZ) (Escherichia coli [6]) [mm] | inhibition zone (IZ) (Pseudomonas aeruginosa [7]) [mm] | inhibition zone (IZ) (Staphylococcus aureus [8]) [mm] | other results
1 (≈ 3.4 µM) | 1 (≈ 3.4 µM) | 8 (≈ 27.2 µM) | 8 (≈ 27.2 µM) | Active | Active | Active | Active | inactive | Active | inactive | Active | inactive | Active | inactive | 1 (≈ 3.4 µM) | N#C/C(=C\c1cnc(N)nc1N)c1nc2ccccc2s1 | 40 | 47 | 28 | 32 | Activity (Escherichia coli [12]): Active; Activity (Escherichia coli [13]): Active; Activity (Escherichia coli [14]): Active; MIC [23]: 0.1 µg/mL; MIC [24]: 0.1 µg/mL; MIC [25]: 0.8 µg/mL; MIC [26]: 0.8 µg/mL; fractional inhibitory concentration index (FICI) [27]: 0.2; fractional inhibitory concentration index (FICI) [28]: 0.2; fractional inhibitory concentration index (FICI) [29]: 0.2; fractional inhibitory concentration index (FICI) [30]: 0.2
9 (≈ 24.1 µM) | 9 (≈ 24.1 µM) | 9 (≈ 24.1 µM) | 13 (≈ 34.9 µM) | Active | Active | Active | Active | inactive | Active | inactive | Active | inactive | Active | inactive | 9 (≈ 24.1 µM) | N#C/C(=C\c1cnc(Nc2ccc(Cl)cc2)nc1)c1nc2ccccc2[nH]1 | 40 | 40 | 28 | 32 | Activity [31]: Active; MIC [23]: 0.9 µg/mL; MIC [24]: 0.9 µg/mL; MIC [25]: 0.9 µg/mL; MIC [26]: 1.3 µg/mL; fractional inhibitory concentration index (FICI) [27]: 0.2; fractional inhibitory concentration index (FICI) [28]: 0.2; fractional inhibitory concentration index (FICI) [29]: 0.2; fractional inhibitory concentration index (FICI) [30]: 0.2
14.3 (≈ 49.3 µM) | 11.1 (≈ 38.2 µM) | 11.1 (≈ 38.2 µM) | 20 (≈ 68.9 µM) |  |  |  |  |  |  |  |  |  |  |  |  | CN(C)c1ncc(/C=C(\C#N)c2nc3ccccc3[nH]2)cn1 | 39 | 50 | 30 | 30 | 
